Results as given in ChEMBL document CHEMBL1137359, “Potent and orally bioavailable 8-bicyclo[2.2.2]octylxanthines as adenosine A1 receptor antagonists” (J Med Chem, 2006).

Legend:
Adenosine receptor A3 = molecular target: T1, Adenosine receptor A3 (Homo sapiens, UniProt P0DMS8); test: Displacement of [125I]ABA from human adenosine A3 receptor expressed in HEK cells; type: cell-based, HEK293
T1 sequence (P0DMS8 whole entry): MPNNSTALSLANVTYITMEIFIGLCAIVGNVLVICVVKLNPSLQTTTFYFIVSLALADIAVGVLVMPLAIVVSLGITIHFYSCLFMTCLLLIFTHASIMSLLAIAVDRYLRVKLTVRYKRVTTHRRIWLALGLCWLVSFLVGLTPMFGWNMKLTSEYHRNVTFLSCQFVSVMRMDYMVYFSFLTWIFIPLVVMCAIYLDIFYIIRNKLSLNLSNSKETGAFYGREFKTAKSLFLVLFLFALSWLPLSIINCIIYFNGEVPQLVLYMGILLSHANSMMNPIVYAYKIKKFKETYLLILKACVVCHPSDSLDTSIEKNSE
Method in brief: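 Membranes from stably transfected CHO-K1 (hA1) or HEK (hA2A, hA2B, hA3) cells, 2 h at room temperature in 50 mM HEPES pH 7.4, 1 mM EDTA, 5 mM MgCl2, 1 U/mL adenosine deaminase. 5% DMSO final except hA3. Radioligands: 0.3 nM (hA1) or 0.6 nM (hA3) 125I-ABA, 0.7 nM 125I-ZM241385, 0.5 nM A2B ligand. Full curves 10^-11–10^-5 M, seven concentrations, four determinations each. Filtration, γ-counting, Ki derived.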

Adenosine receptor A1 = molecular target: T2, Adenosine receptor A1 (Homo sapiens, UniProt P30542); test: Displacement of [125I]ABA from human adenosine A1 receptor expressed in CHOK1 cells; type: cell-based, CHO-K1
T2 sequence (P30542 whole entry): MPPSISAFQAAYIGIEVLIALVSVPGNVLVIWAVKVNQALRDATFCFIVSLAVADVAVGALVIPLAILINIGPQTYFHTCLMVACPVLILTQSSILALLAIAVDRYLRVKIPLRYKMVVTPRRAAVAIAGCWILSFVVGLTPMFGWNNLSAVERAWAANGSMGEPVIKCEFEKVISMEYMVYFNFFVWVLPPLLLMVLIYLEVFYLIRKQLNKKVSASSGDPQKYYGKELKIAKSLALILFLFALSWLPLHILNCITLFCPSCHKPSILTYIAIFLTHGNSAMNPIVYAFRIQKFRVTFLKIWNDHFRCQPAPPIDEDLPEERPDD
Method in brief: (§1)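 Membranes from stably transfected CHO-K1 (hA1) or HEK (hA2A, hA2B, hA3) cells, 2 h at room temperature in 50 mM HEPES pH 7.4, 1 mM EDTA, 5 mM MgCl2, 1 U/mL adenosine deaminase. 5% DMSO final except hA3. Full curves 10^-11–10^-5 M, seven concentrations, four determinations each. Filtration, γ-counting, Ki derived.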

[1] = molecular target: Adenosine receptors; A1 & A2a (Homo sapiens) (UniProt P30542+P29274); test: Selectivity for human adenosine A1 receptor over human adenosine A2A receptor; type: protein assay
Adenosine receptor A2b = molecular target: T3, Adenosine receptor A2b (Homo sapiens, UniProt P29275); test: Displacement of [125I]3-(4-aminobenzyl)-8-phenyloxyacetate-1-propyl-xanthine from human adenosine A2B receptor expressed in HEK cells; type: cell-based, HEK293; method in brief: as §1
T3 sequence (P29275 whole entry): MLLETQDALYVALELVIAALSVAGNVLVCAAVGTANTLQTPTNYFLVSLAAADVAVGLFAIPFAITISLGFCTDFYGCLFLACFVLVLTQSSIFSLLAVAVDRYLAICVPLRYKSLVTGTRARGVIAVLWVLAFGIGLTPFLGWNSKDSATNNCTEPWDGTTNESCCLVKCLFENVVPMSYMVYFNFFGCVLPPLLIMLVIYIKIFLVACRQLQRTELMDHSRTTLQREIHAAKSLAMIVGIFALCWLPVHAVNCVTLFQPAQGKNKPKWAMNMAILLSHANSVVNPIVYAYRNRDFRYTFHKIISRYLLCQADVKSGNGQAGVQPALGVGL

Adenosine receptor A2a [2] = molecular target: T4, Adenosine receptor A2a (Homo sapiens, UniProt P29274); test: Displacement of [125I]ZM-241385 from human adenosine A2A receptor expressed in HEK cells; type: cell-based, HEK293; method in brief: as §1
[3] = molecular target: T5, Adenosine receptor A2b (Homo sapiens) (UniProt P29275); test: Displacement of [125I]3-(4-aminobenzyl)-8-phenyloxyacetate-1-propyl-xanthine from human adenosine A2B receptor expressed in HEK cells relative to control; type: cell-based; set-up: concentration or dose not given beside the values; settings: HEK293
T5 sequence (whole entry): T3 sequence (P29275 whole entry)
Method in brief: (§2)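 Single-point screen at 1 µM antagonist, run in duplicate, on transfected-cell membranes: CHO-K1 (hA1), HEK (hA2A, hA2B, hA3). 2 h at room temperature in 50 mM HEPES pH 7.4, 1 mM EDTA, 5 mM MgCl2, 1 U/mL adenosine deaminase; 5% DMSO except hA3. Nonspecific binding with 50 µM XAC, or 10 µM BW-1433 for hA3. Result is % radioligand bound relative to control.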

[4] = molecular target: T6, Adenosine receptor A1 (Homo sapiens) (UniProt P30542); test: Displacement of [125I]ABA from human adenosine A1 receptor expressed in CHOK1 cells relative to control; type: cell-based; set-up: concentration or dose not given beside the values; settings: CHO-K1; method in brief: as §2
T6 sequence (whole entry): T2 sequence (P30542 whole entry)

Adenosine receptor A2a [5] = molecular target: T4, Adenosine receptor A2a; test: Displacement of [125I]ZM-241385 from human adenosine A2A receptor expressed in HEK cells relative to control; type: cell-based; set-up: concentration or dose not given beside the values; settings: HEK293; method in brief: as §2
[6] = molecular target: T7, Adenosine receptor A3 (Homo sapiens) (UniProt P0DMS8); test: Displacement of [125I]ABA from human adenosine A3 receptor expressed in HEK cells relative to control; type: cell-based; set-up: concentration or dose not given beside the values; settings: HEK293; method in brief: as §2
T7 sequence (whole entry): T1 sequence (P0DMS8 whole entry)

T4 sequence (P29274 whole entry): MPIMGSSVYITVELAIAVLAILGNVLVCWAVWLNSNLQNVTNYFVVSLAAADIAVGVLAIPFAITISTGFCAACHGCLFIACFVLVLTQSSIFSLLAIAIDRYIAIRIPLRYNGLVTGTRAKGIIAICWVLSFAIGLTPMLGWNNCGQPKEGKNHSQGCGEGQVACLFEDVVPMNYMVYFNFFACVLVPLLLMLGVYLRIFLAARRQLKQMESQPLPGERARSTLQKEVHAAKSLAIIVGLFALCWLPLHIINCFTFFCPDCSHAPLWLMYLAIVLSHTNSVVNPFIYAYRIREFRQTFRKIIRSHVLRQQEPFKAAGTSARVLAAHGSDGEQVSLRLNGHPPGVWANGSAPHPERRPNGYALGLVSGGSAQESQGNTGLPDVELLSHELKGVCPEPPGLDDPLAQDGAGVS
Sequence of Adenosine receptors; A1 & A2a (Homo sapiens) (P29274 whole entry, looked up, one chain of several): as the sequence (P29274 whole entry) above

Structure (SMILES) | Ki (Adenosine receptor A3) [µM] | Ki (Adenosine receptor A1) [nM] | Ratio Ki [1] | Ki (Adenosine receptor A2b) [nM] | Ki (Adenosine receptor A2a [2]) [nM] | Activity [3] [%] | Activity [4] [%] | Activity (Adenosine receptor A2a [5]) [%] | Activity [6] [%]
CCCn1c(=O)c2nc([C@]34CC[C@](C(=O)NCCC(=O)OC)(CC3)CC4)[nH]c2n(CCC)c1=O | > 10 | 22 | 63 | 505 | 1400 |  |  |  | 
CCCn1c(=O)c2[nH]c([C@H]3CC[C@H](NC(=O)OCc4ccccc4)CC3)nc2n(CCC)c1=O |  | 109 |  |  | 2960 |  |  |  | 
CCCCC[C@]12CC[C@](c3nc4c(=O)n(CCC)c(=O)n(CCC)c4[nH]3)(CC1)CC2 |  |  |  |  |  | 100 | 25 | 79 | 100
CCCn1c(=O)c2nc([C@]34CC[C@](C(=O)NCC(=O)OC)(CC3)CC4)[nH]c2n(CCC)c1=O | 6.7 | 8 | 85 | 207 | 681 |  |  |  | 
CCCn1c(=O)c2nc([C@]34CC[C@](/C=C/C(=O)O)(CC3)CC4)[nH]c2n(CCC)c1=O |  | 9.6 | 333 | 100 | 3330 |  |  |  | 100
CCCn1c(=O)c2nc([C@H]3CC[C@H](C(=O)NCCN(C)C)CC3)[nH]c2n(CCC)c1=O |  | 12 | 14 |  | 168 | 16 |  |  | 91
CCCn1c(=O)c2nc([C@H]3CC[C@H](NC(=O)OCc4ccccc4)CC3)[nH]c2n(CCC)c1=O |  |  | 27 |  |  | 24 |  |  | 86
CCCn1c(=O)c2nc([C@H]3CC[C@H](COCc4ccccc4)CC3)[nH]c2n(CCC)c1=O |  | 171 | 16 |  | 2720 | 28 |  |  | 95
CCCn1c(=O)c2nc([C@]34CC[C@](C(=O)OC)(CC3)CC4)[nH]c2n(CCC)c1=O |  |  | 101 |  |  | 19 |  |  | 44
CCCn1c(=O)c2nc([C@H]3CC[C@H](C(=O)N(CC)CC)CC3)[nH]c2n(CCC)c1=O |  |  |  |  |  | 39 | 46 | 70 | 100
CCCn1c(=O)c2nc([C@H]3CC[C@H](NC(C)=O)CC3)[nH]c2n(CCC)c1=O |  |  |  |  |  | 38 | 45 | 92 | 100
CCCn1c(=O)c2nc([C@H]3CC[C@H](CO)CC3)[nH]c2n(CCC)c1=O |  |  | 8 |  |  | 18 |  |  | 77
CCCn1c(=O)c2nc([C@H]3CC[C@H](C(=O)O)CC3)[nH]c2n(CCC)c1=O |  |  |  |  |  | 69 | 31 | 75 | 88
CCCn1c(=O)c2nc([C@]34CC[C@](CO)(CC3)CC4)[nH]c2n(CCC)c1=O |  | 16 | 26 |  | 414 | 27 |  |  | 73
CCCn1c(=O)c2nc([C@]34CC[C@](C(=O)NCCN(C)C)(CC3)CC4)[nH]c2n(CCC)c1=O |  | 6 | 22 |  | 132 | 3 |  |  | 79
CCCn1c(=O)c2nc([C@]34CC[C@](C(=O)N(C)CC(=O)OC)(CC3)CC4)[nH]c2n(CCC)c1=O |  | 112 | > 89 | 296 | > 10000 |  |  |  | 88
CCCn1c(=O)c2[nH]c([C@]34CC[C@](C(=O)OC)(CC3)CC4)nc2n(CCC)c1=O |  | 9 |  |  | 912 |  |  |  | 
CCCn1c(=O)c2nc([C@]34CC[C@](C(=O)NCC(=O)O)(CC3)CC4)[nH]c2n(CCC)c1=O |  | 49 | 161 |  | 7880 | 53 |  |  | 70
CCCn1c(=O)c2[nH]c([C@H]3CC[C@H](CO)CC3)nc2n(CCC)c1=O |  | 41 |  |  | 313 |  |  |  | 
CCCn1c(=O)c2nc([C@H]3CC[C@H](C(=O)N4CCOCC4)CC3)[nH]c2n(CCC)c1=O |  |  |  |  |  | 48 | 60 | 99 | 88
CCCn1c(=O)c2nc([C@]34CC[C@](C(=O)N5CCC(C(=O)O)CC5)(CC3)CC4)[nH]c2n(CCC)c1=O |  | 96 | 81 |  | 7820 | 41 |  |  | 100
CCCn1c(=O)c2nc([C@]34CC[C@](C=O)(CC3)CC4)[nH]c2n(CCC)c1=O |  | 15 | 53 |  | 799 | 14 |  |  | 76
CCCCNC(=O)[C@H]1CC[C@H](c2nc3c(=O)n(CCC)c(=O)n(CCC)c3[nH]2)CC1 |  | 46 | 49 |  | 2260 | 11 |  |  | 93
CCCn1c(=O)c2nc([C@H]3CC[C@@H](NC(C)=O)CC3)[nH]c2n(CCC)c1=O |  |  |  |  |  | 46 | 60 | 63 | 100
CCCn1c(=O)c2nc(C3CCC(NC(=O)OCc4ccccc4)CC3)[nH]c2n(CCC)c1=O (mixture of isomers) |  |  |  |  |  | 30 | 23 | 69 | 100
